{"source": "paper PMC9328826", "about": "(Journal of Food and Drug Analysis, 2016)", "key": {"[1]": {"test": "WST-8 cytotoxicity assay on NIH/3T3 cells", "type": "cell-based", "conditions": "mouse, NIH/3T3 embryonic fibroblast cells", "summary_of_the_method": "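NIH/3T3 cells, cultured in HEPES-buffered E-MEM with 10% FBS at 37°C, 5% CO2, seeded at 2 × 10^3 cells/well. Exposed to test compound at 0.5–10 μM for 24 and 48 hours at 37°C, with 0.1% DMSO for control and cell-free blank. WST-8 added for 4 hours, then OD read at 450 nm. Viability given as % of control (n = 3); IC50 fitted from dose-response curve by Hill slope.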"}, "caspase-9": {"tested_on": "caspase-9", "test": "Caspase-9 activity, FAM-LEHD-FMK fluorescence probe", "type": "cell-based, human", "conditions": "HeLa, 24 hours; Compound 1 at 3 μM", "summary_of_the_method": "(§1)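 HeLa cells grown in E-MEM with 4.2 mM HEPES, 10% FBS, penicillin/streptomycin, 37°C, 5% CO2. 3 × 10^6 cells exposed to test compound at 3 μM for 24 hours, harvested, labelled 1 hour at 37°C with FAM-FLICA probe (DEVD-FMK caspase-3/7, LETD-FMK caspase-8, LEHD-FMK caspase-9), washed. Fluorescence at ex 485/em 530 nm on a plate reader, given as n-fold over control. Mean ± SD; Duncan test.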"}, "[2]": {"tested_on": "mitochondria membrane potential of HeLa cells", "test": "JC-1 assay of mitochondria membrane potential", "type": "cell-based, human", "conditions": "10 μM, 48 hours, untreated cells 294", "summary_of_the_method": "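5 × 10^5 HeLa cells exposed to test compound at 3 μM for 24 and 48 hours, or to a reference drug at 10 μM. Stained with JC-1 for 30 minutes at 37°C, then washed. Green signal read at ex 485/em 530 nm on a plate reader. Red fluorescence (ex 520/em 595 nm) imaged by microscopy at ×400, with intensity quantified from the images. Mean ± SD; Duncan test.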"}, "caspase-8": {"tested_on": "caspase-8", "test": "Caspase-8 activity, FAM-LETD-FMK fluorescence probe", "type": "cell-based, human", "conditions": "HeLa, 24 hours; Compound 1 at 3 μM", "summary_of_the_method": "as §1"}, "caspase-3/7": {"tested_on": "caspase-3/7", "test": "Caspase-3/7 activity, FAM-DEVD-FMK fluorescence probe", "type": "cell-based, human", "conditions": "HeLa, 24 hours; Compound 1 at 3 μM", "summary_of_the_method": "as §1"}, "HT-29 cell line": {"tested_on": "HT-29 cell line", "conditions": "read-out: IC50, cytotoxic activity on HT-29 cell line; 72 hours ref 19; cited from earlier work"}, "K562/ADM cell line": {"tested_on": "K562/ADM cell line", "conditions": "read-out: IC50, cytotoxic activity on K562/ADM cell line; 72 hours ref 11; cited from earlier work"}}, "note": "pIC50: −log10 of the molar value.", "data": [{"compound": "C=C1C(=O)O[C@H]2[C@H]1[C@H](OC(=O)[C@@]1(C)O[C@H]1C)[C@@H](OC(C)=O)/C(C(=O)OC)=C\\CC[C@@]1(C)O[C@H]21", "note": "[Compound 3, Enhydrin]", "values": [{"measurement": "IC50 at 24 h", "setting": "[1]", "value": 2.7, "unit": "µM"}, {"measurement": "IC50 at 48 h", "setting": "[1]", "value": 1530, "unit": "nM"}]}, {"compound": "CC(=O)O[C@H]1C(=O)[C@@]2(C)[C@H]([C@H](OC(=O)c3ccccc3)[C@]3(O)C[C@H](OC(=O)[C@H](O)[C@@H](NC(=O)c4ccccc4)c4ccccc4)C(C)=C1C3(C)C)[C@]1(OC(C)=O)CO[C@@H]1C[C@@H]2O", "note": "[Taxol]", "values": [{"measurement": "IC50 at 24 h", "setting": "[1]", "value": 0.39, "unit": "µM"}, {"measurement": "IC50 at 48 h", "setting": "[1]", "value": 120, "unit": "nM"}]}, {"compound": "COc1cc([C@@H]2c3cc4c(cc3[C@@H](O[C@@H]3O[C@@H]5CO[C@@H](C)O[C@H]5[C@H](O)[C@H]3O)[C@H]3COC(=O)[C@H]23)OCO4)cc(OC)c1O", "note": "[Etoposide]", "values": [{"measurement": "increase of caspase-9 activity against control", "setting": "caspase-9", "value": 3.96, "unit": "fold"}, {"measurement": "red fluorescence intensity (RFI), JC-1", "setting": "[2]", "value": 17.56}, {"measurement": "increase of caspase-8 activity against control", "setting": "caspase-8", "value": 3.18, "unit": "fold"}, {"measurement": "increase of caspase-3/7 activity against control", "setting": "caspase-3/7", "value": 3.88, "unit": "fold"}, {"measurement": "IC50 at 24 h", "setting": "[1]", "value": 7.43, "unit": "µM"}, {"measurement": "IC50 at 48 h", "setting": "[1]", "value": 820, "unit": "nM"}]}, {"compound": "rufescenolide C", "values": [{"measurement": "pIC50", "setting": "HT-29 cell line", "value": 6.82}]}, {"compound": "C=C1CC[C@H]2C(OC(=O)[C@@H]2C)[C@H]2[C@@H]1CC(=O)[C@@H]2CC=C1CC[C@H]2C(=C)[C@H](O)C[C@@H]3[C@H](OC(=O)[C@H]3C)[C@@H]12", "note": "(stereo partly drawn) [biguaiascorzolide A]", "values": [{"measurement": "pIC50", "setting": "K562/ADM cell line", "value": 4.40}]}, {"compound": "C=C1C(=O)O[C@@H]2/C=C(\\C)CC/C=C(/C(=O)OC)[C@H](OC(C)=O)[C@@H](OC(=O)[C@]3(C)O[C@@H]3C)[C@@H]12", "note": "[Compound 4, Uvedalin]", "values": [{"measurement": "increase of caspase-9 activity against control", "setting": "caspase-9", "value": 3.17, "unit": "fold"}, {"measurement": "increase of caspase-8 activity against control", "setting": "caspase-8", "value": 1.47, "unit": "fold"}, {"measurement": "increase of caspase-3/7 activity against control", "setting": "caspase-3/7", "value": 2.34, "unit": "fold"}, {"measurement": "IC50 at 24 h", "setting": "[1]", "value": 5.29, "unit": "µM"}, {"measurement": "IC50 at 48 h", "setting": "[1]", "value": 2660, "unit": "nM"}]}, {"compound": "CO[C@@]12[C@H](COC(N)=O)C3=C(C(=O)C(C)=C(N)C3=O)N1C[C@@H]1N[C@@H]12", "note": "[Mitomycin C]", "values": [{"measurement": "IC50 at 24 h", "setting": "[1]", "value": 4.43, "unit": "µM"}, {"measurement": "IC50 at 48 h", "setting": "[1]", "value": 1260, "unit": "nM"}]}, {"compound": "C=C1C(=O)O[C@H]2[C@H]1CC/C(C)=C/CC[C@@]1(C)O[C@@H]21", "note": "[Parthenolide]", "values": [{"measurement": "IC50 at 24 h", "setting": "[1]", "value": 12.3, "unit": "µM"}, {"measurement": "IC50 at 48 h", "setting": "[1]", "value": 8950, "unit": "nM"}]}]}
